UPR XBP1 act = activators of adaptive XBP1 UPR arm, primary screen, cell-based, CHO-XBP1 luciferase reporter, luminescence, uHTS; IRE1-XBP1 UPR activation; percent of tunicamycin response, DMSO as zero; activation, % at 20 µM; hit rate 0.33% among 330,000; AID 463104, 2010;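 active = versus positive control, 20 µM dose yields 30% or more activation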;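 also: 100% = tunicamycin at 10 µg/mL and 0% = DMSO only wells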
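incubation = overnight seeding at 37 °C, 6 h compound treatment at 37 °C | assay system = CHO-XBP1 cells stably carrying IRE1-XBP1-driven luciferase reporter | input = 1000 cells per well | detection = luciferase luminescence | dosing = single point, 20 µM final compound, 1% DMSO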
CHOP inhibitor = inhibitors of CHOP promoter induction, primary screen, cell-based, unfolded protein response, luciferase reporter | hit rate 3.8% among 220,000 | CHO-K1 CHOP-promoter luciferase, tunicamycin-induced, 15-18 h | inhibition, % at 10 µM;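 active = compounds that reduced the stress-induced luciferase reporter signal by more than about 70% of percent inhibition, limit read from the data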;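 also: 0% = tunicamycin plus vehicle and 100% = wells without tunicamycin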
M18AAP inhibitor = PfM18AAP inhibitors, malaria aminopeptidase, primary screen, biochemical, QFRET, recombinant enzyme. inhibition, % at 7.35 µM. H-Glu-NHMec fluorogenic cleavage. hit rate 1.2% among 290,000;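 active = inhibition above the campaign mean inhibition over all tested compounds plus 3 SD, cut at about 28% in these data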;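 also: 0% = plate median of test compound wells and 100% = 2 mM ZnCl2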
NS3 helicase inh = inhibitors of HCV NS3 helicase, primary screen, biochemical, Cy5 molecular beacon fluorescence | NS3 helicase DNA unwinding | inhibition, % at 10.9 µM | hit rate 0.56% among 290,000 | Hepatitis C virus NS3 helicase;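 active = inhibition above the mean of all tested compounds plus 3 SD, set per campaign, cut at about 35% in these data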;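 also: 0% = DMSO wells and 100% = thioflavine S control wells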
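System: NS3 helicase fragment of HCV / Schedule: 1 h at 25 °C / Control set: DMSO alone as 0% and 110 µM thioflavine S as 100% / Reagent: Cy5/quencher beacon DNA duplex and ATP to start / Technique: Cy5 fluorescence / Replication: singlicate / Evaluation: % inhibition of end-to-start signal ratio versus controls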
p97 ATPase inh = inhibitors of human p97 ATPase, primary screen, biochemical. hit rate 0.42% among 220,000. inhibition, % at 8 µM. Transitional endoplasmic reticulum ATPase (Homo sapiens), P55072. recombinant p97 ATPase, Kinase-Glo ATP luminescence, 3 h; in the data active = inhibition above about 15%;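 also: 0% = DMSO vehicle and 100% = wells lacking enzyme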
Target sequence (P55072 whole entry, looked up): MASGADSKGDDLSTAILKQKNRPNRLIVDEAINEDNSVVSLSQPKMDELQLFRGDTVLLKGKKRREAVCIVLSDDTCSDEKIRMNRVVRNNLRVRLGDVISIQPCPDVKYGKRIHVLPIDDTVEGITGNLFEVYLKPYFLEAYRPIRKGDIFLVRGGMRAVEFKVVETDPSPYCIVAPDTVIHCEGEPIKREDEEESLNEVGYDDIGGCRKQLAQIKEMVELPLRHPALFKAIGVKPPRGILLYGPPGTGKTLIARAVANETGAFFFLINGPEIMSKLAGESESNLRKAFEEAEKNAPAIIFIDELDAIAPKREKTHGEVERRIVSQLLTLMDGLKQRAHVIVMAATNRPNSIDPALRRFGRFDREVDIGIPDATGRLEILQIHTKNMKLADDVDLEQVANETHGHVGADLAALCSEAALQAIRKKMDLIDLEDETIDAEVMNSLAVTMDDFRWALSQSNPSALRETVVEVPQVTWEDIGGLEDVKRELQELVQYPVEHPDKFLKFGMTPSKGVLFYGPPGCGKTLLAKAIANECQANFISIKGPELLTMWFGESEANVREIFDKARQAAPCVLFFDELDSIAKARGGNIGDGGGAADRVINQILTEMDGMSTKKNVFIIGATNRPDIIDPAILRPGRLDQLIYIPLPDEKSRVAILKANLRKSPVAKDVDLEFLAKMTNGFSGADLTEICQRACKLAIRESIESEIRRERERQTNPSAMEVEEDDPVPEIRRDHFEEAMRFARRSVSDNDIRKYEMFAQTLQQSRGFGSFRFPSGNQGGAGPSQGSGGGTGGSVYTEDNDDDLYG
CHOP UPR activ = activators of apoptotic CHOP UPR arm, primary screen, cell-based, CHO-CHOP luciferase reporter, luminescence, uHTS | hit rate 0.34% among 330,000 | UPR activation; percent of tunicamycin response over DMSO baseline | activation, % at 10 µM | AID 449763, 2010;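 active = at 10 µM dose, activation of 40% or more, normalized to positive control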;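 also: 100% = tunicamycin at 10 µg/mL and 0% = DMSO alone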
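Assay system: CHO cells with stable CHOP pathway luciferase reporter; Buffer or medium: F12 plus 10% serum; Times: 16-18 h cell attachment, then 6 h compound exposure, 37 °C; Signal: luciferase luminescence; Read-out basis: percent activation relative to tunicamycin control; Control set: tunicamycin high control, DMSO low control.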
XBP1 UPR conf = IRE1-XBP1 UPR arm activators, confirmation, cell-based, CHO-XBP1 luciferase reporter, luminescence, single concentration. shares compounds with UPR XBP1 act. activation, % at 20 µM. hit rate 63% among 1,000;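 active = reporter signal at least 30% of the positive control's activation in two or more of four replicate wells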;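 also: plate controls were DMSO negative control for no effect and tunicamycin 10 µg/mL positive control for full effect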
* hit, by the source's call; x = no result shown; ! = repeats disagree. Rows were chosen to be rich in hits. Some 4.5% of all compounds tested hit in one or more screens of this group.

SMILES	UPR XBP1 act	CHOP inhibitor	M18AAP inhibitor	NS3 helicase inh	p97 ATPase inh	CHOP UPR activ	XBP1 UPR conf
COc1ccc(C(=O)Nc2ccc(Oc3ncnc4sc(-c5ccccc5)cc34)cc2)cc1OC	7.0	59.0	-1.5	2.7	4.2	0.1	x
COc1ccc(/C=N/NC(=O)Nc2cccc3nsnc23)cc1OC	73.6*	83.0*	-6.0	-6.8	4.2	7.0	25.1
COc1cccc(/C=N/Nc2ccc([N+](=O)[O-])cn2)c1O	64.8*	x	13.8	12.8	x	17.4	63.5*
CN(C)c1ccc(/C=C2\N=C(C(C)(C)C)OC2=O)cc1	2.8	x	11.7	-5.1	x	5.6	x
Cc1ccc(S(=O)(=O)N(C)C)cc1NC(=O)C(C)OC(=O)C1CCCCC1 (centres undefined)	-1.2	x	x	x	x	-1.2	x
CCCCCCOc1ccc(/C(C)=N/NC2=NCCN2)cc1[N+](=O)[O-]	32.4*	1.3	2.3	-51.9	8.3	7.7	16.2
CC(C)(C)c1ccc(C(CC(=O)O)NC(=O)C23CC4CC(CC(C4)C2)C3)cc1 (centres undefined)	-2.6	x	-2.6	10.9	x	0.3	x
Cc1ccc(Nc2nc(NCCO)c3ccccc3n2)cc1C	39.0*	x	2.7	-57.8	x	13.6	39.1*
COc1cc(-c2ccc3oc(-c4ccsc4)cc3c2)cc(OC)c1OC	61.2*	x	x	x	x	6.2	31.5*
Cc1ccc(NC2=NCC(=O)N2Cc2cccs2)cc1C	-0.2	-12.2	6.2	-15.7	1.6	0.5	x
COc1ccccc1C(=O)Nc1ccccc1SC(=O)c1ccccc1OC	33.6*	x	30.9*	-10.4	x	11.7	23.7
CCOC(=O)/C(=N\Nc1ccc(C(C)=O)cc1)c1csc(Nc2ccccc2)n1	46.1*	46.1	-0.2	1.9	-0.4	7.4	93.9*
O=C(N/N=C/c1cccnc1)c1ccc([N+](=O)[O-])cc1	2.2	-7.1	-0.8	6.9	0.9	0.7	x
O=C(NC(=S)Nc1cc(-c2nc3ccccc3[nH]2)ccc1Cl)c1ccc2c(c1)OCO2	95.5*	94.4*	-4.2	-7.5	5.1	18.6	164.2*
COC(=O)C[C@H]1c2cc(C(F)(F)F)ccc2S(=O)(=O)N1C1CCCC1	-0.6	x	x	x	x	0.7	x
CC1CCC(C(C)C)C(OC(=O)Cn2c(-c3ccc(Cl)cc3)[n+](C)c3ccccc32)C1 (centres undefined)	86.8*	24.7	-1.7	-90.8	-2.0	9.0	86.0*
CC1CCC(C(C)C)C(OC(=O)Cn2c(-c3ccc(Br)cc3)[n+](C)c3ccccc32)C1 (centres undefined)	109.1*	90.2*!	0.5	-41.3	-0.4	18.7	108.4*
CCOc1ccc(C(=O)Nc2cc(-c3nc4ccccc4[nH]3)ccc2Cl)cc1[N+](=O)[O-]	35.1*	78.7*	-2.9	2.1	0.1	0.9	535.0*
Cc1ccc(-n2cc(CNCCCn3ccnc3C)c(-c3ccc(F)cc3)n2)cc1	2.0	-22.7	3.3	-62.1	1.3	0.8	x
COc1cccc(C2Nc3ccc4ccccc4c3C3=C2C(=O)CCC3)c1O (centres undefined)	57.0*	x	3.9	14.9	x	1.7	7.5
O=C(c1ccco1)N1CCN(Cc2cccc3ccccc23)CC1	-2.7	x	-0.2	-11.8	x	0.0	x
CCN1C(=O)/C(=C2/Sc3ccc(OC)cc3N2C)SC1=Nc1cccc(O)c1	69.6*	35.0	-3.9	12.2	5.3	17.6	18.3
CCOc1ccc(-n2c(N)c(C(=O)NCc3ccco3)c3nc4ccccc4nc32)cc1	-1.9	-1.0	20.3	1.7	3.9	3.3	x
CCOC(=O)Cc1csc(N/N=C/c2ccccc2)n1	1.2	25.6	4.4	0.8	3.4	-1.3	x
CN(C(=O)c1cc([N+](=O)[O-])ccc1NCc1cccnc1)c1ccccc1	-3.1	x	4.0	4.3	x	2.1	x

Screening results: PubChem BioAssay, several laboratories
